Laboratory results reported in ChEMBL document CHEMBL1629600, “Multiple-dose pharmacokinetic behavior of elvucitabine, a nucleoside reverse transcriptase inhibitor, administered over 21 days with lopinavir-ritonavir in human immunodeficiency virus type 1-infected subjects” (Antimicrob Agents Chemother, 2009).

Legend:
[1] = AUC (0 to 24 hrs) in HIV1 infected human at 5 mg after 24 hrs presence of 400 mg of Lopinavir and 100 mg of itonavir; format: ADME, organism-based; set-up: time < 24 hr, dose 5 mg; details: plasma
In short: (§1)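 HIV-infected adults (3.6–5.6 log10 RNA copies/ml) given enteric-coated tablets fasting; lopinavir-ritonavir given with food 2 h later. Plasma drawn on days 1 and 21 predose and at 0.5–24 h postdose. LC-MS/MS assay, range 0.500–100 ng/ml. Noncompartmental analysis gave Cmax, Tmax, C24 (24-h concentration) and linear-trapezoidal AUC0-24. Reported as arithmetic mean (%CV), median (range).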

[2] = Cmax in HIV1 infected human at 5 mg after 24 hrs presence of 400 mg of Lopinavir and 100 mg of itonavir; format: ADME, organism-based; set-up: dose 5 mg; details: in vivo; in short: as §1
[3] = Tmax in HIV1 infected human at 5 mg after 24 hrs presence of 400 mg of Lopinavir and 100 mg of itonavir; format: ADME, organism-based; details: in vivo; in short: as §1
[4] = Drug level in HIV1 infected human plasma at 5 mg after 24 hrs presence of 400 mg of Lopinavir and 100 mg of itonavir; format: ADME; details: read-out: Drug uptake; in short: as §1
[5] = AUC (0 to 24 hrs) in HIV1 infected human at 10 mg after 24 hrs presence of 400 mg of Lopinavir and 100 mg of itonavir; format: ADME, organism-based; set-up: time < 24 hr, dose 10 mg; details: plasma; in short: as §1
[6] = Cmax in HIV1 infected human at 10 mg after 24 hrs presence of 400 mg of Lopinavir and 100 mg of itonavir; format: ADME, organism-based; set-up: dose 10 mg; details: in vivo; in short: as §1
[7] = Tmax in HIV1 infected human at 10 mg after 24 hrs presence of 400 mg of Lopinavir and 100 mg of itonavir; format: ADME, organism-based; details: in vivo; in short: as §1
[8] = Drug level in HIV1 infected human plasma at 10 mg after 24 hrs presence of 400 mg of Lopinavir and 100 mg of itonavir; format: ADME, organism-based; details: read-out: Drug uptake; in short: as §1
[9] = AUC (0 to 24 hrs) in HIV1 infected human at 20 mg after 24 hrs in presence of 400 mg of Lopinavir and 100 mg of itonavir administered once every 12 hrs; format: ADME, organism-based; set-up: time < 24 hr, dose 20 mg; details: plasma; in short: as §1
[10] = Cmax in HIV1 infected human at 20 mg after 24 hrs in presence of 400 mg of Lopinavir and 100 mg of itonavir administered once every 12 hrs; format: ADME, organism-based; set-up: dose 20 mg; details: in vivo; in short: as §1
[11] = Tmax in HIV1 infected human at 20 mg after 24 hrs in presence of 400 mg of Lopinavir and 100 mg of itonavir administered once every 12 hrs; format: ADME, organism-based; details: in vivo; in short: as §1
[12] = Drug level in HIV1 infected human plasma at 20 mg after 24 hrs in presence of 400 mg of Lopinavir and 100 mg of itonavir administered once every 12 hrs; format: ADME; details: read-out: Drug uptake; in short: as §1
[13] = AUC (0 to 24 hrs) in HIV1 infected human at 5 mg qd for 21 days in presence of 400 mg of Lopinavir and 100 mg of itonavir administered once every 12 hrs; format: ADME, organism-based; set-up: time < 24 hr, dose 5 mg; details: plasma; in short: as §1
[14] = Cmax in HIV1 infected human at 5 mg qd for 21 days in presence of 400 mg of Lopinavir and 100 mg of itonavir administered once every 12 hrs; format: ADME, organism-based; set-up: dose 5 mg; details: in vivo; in short: as §1
[15] = Tmax in HIV1 infected human at 5 mg qd for 21 days in presence of 400 mg of Lopinavir and 100 mg of itonavir administered once every 12 hrs; format: ADME, organism-based; details: in vivo; in short: as §1
[16] = Drug level in HIV1 infected human plasma at 5 mg qd for 21 days in presence of 400 mg of Lopinavir and 100 mg of itonavir administered once every 12 hrs; format: ADME, organism-based; details: read-out: Drug uptake; in short: as §1
[17] = Half life in HIV1 infected human at 5 mg qd for 21 days in presence of 400 mg of Lopinavir and 100 mg of itonavir administered once every 12 hrs; format: ADME, organism-based; details: in vivo
In short: (§2)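 Elimination rate constant and t1/2 obtained by noncompartmental analysis after the day-21 dose, using 336 h of terminal-phase sampling. Plasma collected through day 35 (days 25, 28, 35 after stopping). Concentrations measured by LC-MS/MS, range 0.500–100 ng/ml. Eight subjects per cohort; reported as mean (%CV), median (range).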

[18] = AUC (0 to 24 hrs) in HIV1 infected human at 10 mg qd for 21 days in presence of 400 mg of Lopinavir and 100 mg of itonavir administered once every 12 hrs; format: ADME, organism-based; set-up: dose 10 mg, time < 24 hr; details: plasma; in short: as §1
[19] = Cmax in HIV1 infected human at 10 mg qd for 21 days in presence of 400 mg of Lopinavir and 100 mg of itonavir administered once every 12 hrs; format: ADME, organism-based; set-up: dose 10 mg; details: in vivo; in short: as §1
[20] = Tmax in HIV1 infected human at 10 mg qd for 21 days in presence of 400 mg of Lopinavir and 100 mg of itonavir administered once every 12 hrs; format: ADME, organism-based; details: in vivo; in short: as §1
[21] = Drug level in HIV1 infected human plasma at 10 mg qd for 21 days in presence of 400 mg of Lopinavir and 100 mg of itonavir administered once every 12 hrs; format: ADME, organism-based; details: read-out: Drug uptake; in short: as §1
[22] = Half life in HIV1 infected human at 10 mg qd for 21 days in presence of 400 mg of Lopinavir and 100 mg of itonavir administered once every 12 hrs; format: ADME, organism-based; details: in vivo; in short: as §2
[23] = AUC (0 to 24 hrs) in HIV1 infected human at 20 mg administered once every 48 hrs for 21 days in presence of 400 mg of Lopinavir and 100 mg of itonavir administered once every 12 hrs; format: ADME, organism-based; set-up: dose 20 mg, time < 24 hr; details: plasma; in short: as §1
[24] = Cmax in HIV1 infected human at 20 mg administered once every 48 hrs for 21 days in presence of 400 mg of Lopinavir and 100 mg of itonavir administered once every 12 hrs; format: ADME, organism-based; set-up: dose 20 mg; details: in vivo; in short: as §1
[25] = Tmax in HIV1 infected human at 20 mg administered once every 48 hrs for 21 days in presence of 400 mg of Lopinavir and 100 mg of itonavir administered once every 12 hrs; format: ADME, organism-based; details: in vivo; in short: as §1
[26] = Drug level in HIV1 infected human plasma at 20 mg administered once every 48 hrs for 21 days in presence of 400 mg of Lopinavir and 100 mg of itonavir administered once every 12 hrs; format: ADME, organism-based; details: read-out: Drug uptake; in short: as §1
[27] = Half life in HIV1 infected human at 20 mg administered once every 48 hrs for 21 days in presence of 400 mg of Lopinavir and 100 mg of itonavir administered once every 12 hrs; format: ADME, organism-based; details: in vivo; in short: as §2
Homo sapiens [28] = assay: Peripheral volume of distribution with respect to the bioavailability in HIV1 infected human at 20 mg administered once every 48 hrs for 21 days in presence of 400 mg of Lopinavir and 100 mg of itonavir administered once every 12 hrs; format: ADME, organism-based; details: in vivo
In short: (§3)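 Population compartmental fit to all plasma concentrations over 804 h. Two-compartment model with two first-order absorption rates, lag times per dose and first-order elimination. Relative bioavailability allowed to differ for day 1, the only dose given before lopinavir-ritonavir. Weighting 1/S², with S² = (a + b×Y)². Parameters expressed relative to F (CL/F, V/F).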

[29] = Volume of distribution at steady state with respect to the bioavailability in HIV1 infected human at 20 mg administered once every 48 hrs for 21 days in presence of 400 mg of Lopinavir and 100 mg of itonavir administered once every 12 hrs; format: ADME, organism-based; details: in vivo, read-out: Vss/F; in short: as §3
[30] = Terminal half life in HIV1 infected human at 20 mg administered once every 48 hrs for 21 days in presence of 400 mg of Lopinavir and 100 mg of itonavir administered once every 12 hrs; format: ADME, organism-based; details: in vivo, read-out: beta t1/2 (converted); in short: as §3
Homo sapiens [31] = organism: Homo sapiens; assay: Time prior to start absorption at first absorption site in HIV1 infected human at 20 mg after 24 hrs; format: ADME, organism-based; details: in vivo; in short: as §3
Homo sapiens [32] = organism: Homo sapiens; assay: Time prior to start absorption at second absorption site in HIV1 infected human at 20 mg after 24 hrs; format: ADME, organism-based; details: in vivo; in short: as §3
Homo sapiens [33] = assay: Time prior to start absorption at first absorption site in HIV1 infected human at 20 mg administered once every 48 hrs for 21 days in presence of 400 mg of Lopinavir and 100 mg of itonavir administered once every 12 hrs; format: ADME, organism-based; details: in vivo; in short: as §3
Homo sapiens [34] = assay: Time prior to start absorption at second absorption site in HIV1 infected human at 20 mg administered once every 48 hrs for 21 days in presence of 400 mg of Lopinavir and 100 mg of itonavir administered once every 12 hrs; format: ADME, organism-based; details: in vivo; in short: as §3
Homo sapiens [35] = assay: Absorption rate constant at first absorption site in HIV1 infected human at 20 mg administered once every 48 hrs for 21 days in presence of 400 mg of Lopinavir and 100 mg of itonavir administered once every 12 hrs; format: ADME, organism-based; details: in vivo; in short: as §3
Homo sapiens [36] = assay: Absorption rate constant at second absorption site in HIV1 infected human at 20 mg administered once every 48 hrs for 21 days in presence of 400 mg of Lopinavir and 100 mg of itonavir administered once every 12 hr; format: ADME, organism-based; details: in vivo; in short: as §3
[37] = Oral bioavailability in HIV1 infected human at 20 mg after 24 hrs; format: ADME, organism-based; details: in vivo; in short: as §3
[38] = Apparent oral clearance in HIV1 infected human at 20 mg administered once every 48 hrs for 21 days in presence of 400 mg of Lopinavir and 100 mg of itonavir administered once every 12 hrs; format: ADME, organism-based; details: in vivo; in short: as §3
Homo sapiens [39] = assay: Central volume of distribution with respect to the bioavailability in HIV1 infected human at 20 mg administered once every 48 hrs for 21 days in presence of 400 mg of Lopinavir and 100 mg of itonavir administered once every 12 hrs; format: ADME, organism-based; details: in vivo; in short: as §3
Homo sapiens [40] = assay: Distributional clearance with respect to the bioavailability in HIV1 infected human at 20 mg administered once every 48 hrs for 21 days in presence of 400 mg of Lopinavir and 100 mg of itonavir administered once every 12 hrs; format: ADME, organism-based; details: in vivo; in short: as §3

For `Nc1nc(=O)n([C@@H]2C=C[C@H](CO)O2)cc1F` [ELVUCITABINE], the AUC(0-t) at 24 h [1] was 59.9 ng·h/mL, the Cmax [2] was 7.25 ng/mL and the Tmax [3] was 6.63 h. It also gave a concentration at 24 h [4] of 0.832 ng/mL, an AUC(0-t) at 24 h [5] of 155 ng·h/mL and a Cmax [6] of 25.3 ng/mL. The Tmax [7] was 3.31 h, the concentration at 24 h [8] was 1.87 ng/mL and the AUC at 24 h [9] was 262 ng·h/mL. The Cmax [10] was 39.1 ng/mL, the Tmax [11] was 3.75 h and the concentration at 24 h [12] was 3.41 ng/mL. It also gave an AUC at 24 h [13] of 214 ng·h/mL, a Cmax [14] of 23.1 ng/mL and a Tmax [15] of 7 h. It also gave a concentration at 21 days [16] of 4.38 ng/mL, a half-life [17] of 92.5 h and an AUC at 24 h [18] of 435 ng·h/mL. The Cmax [19] was 49.9 ng/mL, the Tmax [20] was 3.75 h and the concentration at 21 days [21] was 9.7 ng/mL. It also gave a half-life [22] of 112 h, an AUC at 24 h [23] of 749 ng·h/mL and a Cmax [24] of 108 ng/mL. The Tmax [25] was 4 h, the concentration at 21 days [26] was 12 ng/mL and the half-life [27] was 105 h. The Vp/F (Homo sapiens [28]) was 1618 L, the Vd/F [29] was 1620 L and the half-life [30] was 120 h. The Time (Homo sapiens [31]) was 0.363 h, the Time (Homo sapiens [32]) was 0.445 h and the Time (Homo sapiens [33]) was 0.341 h. The Time (Homo sapiens [34]) was 1.02 h, the ka (Homo sapiens [35]) was 0.065 h⁻¹ and the ka (Homo sapiens [36]) was 0.42 h⁻¹. The bioavailability [37] was 55.4%, the CL/F [38] was 423 mL/min and the Vc/F (Homo sapiens [39]) was 6.43 L. For the same compound, the CLd/F (Homo sapiens [40]) was 15.4 L/h.
